# Assay outcomes from PubChem.
# The list is not random: actives were taken first. Their share in the collection is about 2.5%.
# SIAE inh – human SIAE inhibitors, primary screen, biochemical, fluorescence polarization, FP-Rh probe, 1536-well HTS; Sialate O-acetylesterase (Homo sapiens), Q9HAT2; SIAE FP-Rh probe binding; inhibition, % at 9.66 µM; 370,000 compounds, 0.69% hits;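 active = inhibition above a cutoff: mean of compounds within the control limits plus 3 SD of those, cut at about 17% in these data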;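 note: 0% = plate median of compound wells and 100% = probe without SIAE protein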
# mABHD4 FP – ABHD4 inhibitors, primary screen, biochemical, fluorescence polarization, mouse | AID 720543, 2013 | 370,000 compounds, 0.54% hits | purified mABHD4, FP-Rh probe fluorescence polarization | (Lyso)-N-acylphosphatidylethanolamine lipase (Mus musculus), Q8VD66 | inhibition, % at 8.92 µM;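 active = inhibition exceeding the mean over every tested compound plus 3 SD, cut at about 30% in these data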;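 note: 0% = plate median of compound wells and 100% = S159A mutant with DMSO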
# Target sequence (Q8VD66 whole entry, looked up): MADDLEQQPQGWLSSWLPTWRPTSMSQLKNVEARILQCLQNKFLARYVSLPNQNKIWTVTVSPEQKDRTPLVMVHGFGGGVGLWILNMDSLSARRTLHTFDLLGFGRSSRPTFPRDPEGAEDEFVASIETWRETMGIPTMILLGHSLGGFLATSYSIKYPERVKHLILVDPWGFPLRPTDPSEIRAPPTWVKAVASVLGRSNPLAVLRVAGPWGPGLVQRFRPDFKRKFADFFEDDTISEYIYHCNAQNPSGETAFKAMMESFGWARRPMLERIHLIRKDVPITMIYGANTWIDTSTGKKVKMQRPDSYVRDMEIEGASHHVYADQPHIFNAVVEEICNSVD
#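 system = mouse ABHD4 enzyme, wild type | medium = HEPES pH 7.0, NaCl, Pluronic buffer | also added = FP-Rh probe | incubation = Enzyme–compound pre-incubation 45 min, then probe 60 min, both 25 °C | technique = fluorescence polarization, excitation 525 nm, emission 598 nm, BODIPY TMR filters | controls = S159A mutant high control, sample median low control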
# HTRA1 inh – HTRA1 serine protease inhibitors, primary screen, biochemical, fluorescence polarization, HTS | Q92743 | recombinant HTRA1, FP-rhodamine activity-based probe | inhibition, % at 5.96 µM | 340,000 compounds, 0.5% hits; in the data active = inhibition above about 36%;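 note: 0% = enzyme with DMSO and 100% = wells lacking enzyme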
# PRMT1 FP inh – PRMT1 methyltransferase inhibitors, primary screen, biochemical, fluorescence polarization | Protein arginine N-methyltransferase 1 (Homo sapiens), Q99873 | recombinant PRMT1, activity-based probe fluorescence polarization | inhibition, % at 2.79 µM | 370,000 compounds, 1.3% hits | AID 652257, 2013;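 active = inhibition above about 21% made by adding two undisclosed values, limit read from the data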
# TCR-CD3 inh – inhibitors of human TCR-CD3 interaction, primary screen, biochemical, fluorescence, TAMRA-labeled TCR probe. T-cell receptor (TCR). inhibition, % at 9.4 µM. 360,000 compounds, 0.37% hits. AID 651800, 2012;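 note: recombinant mutant TCR 2C K166C tagged with TAMRA read by polarization; 0% = receptor in buffer alone and 100% = receptor with positive control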
# BSA TAMRA ctr – compounds interfering with TAMRA-BSA probe, counter-screen for TCR-CD3 interaction inhibitor project, biochemical, fluorescence, TAMRA-labeled BSA. shares compounds with TCR-CD3 inh. TAMRA-labeled BSA probe fluorescence counterscreen. inhibition, % at 9.4 µM. 1,200 compounds, 10% hits. AID 652035, 2013; in the data active = inhibition above about 23%;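 note: 0% = buffer low control and 100% = reference high control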
# TCR-CD3 conf – TCR-CD3 interaction inhibitors, retest, confirmation, biochemical, fluorescence, TAMRA-labeled TCR probe | inhibition, % at 9.4 µM | TAMRA-labeled TCR probe fluorescence binding assay | 1,200 compounds, 48% hits | shares compounds with TCR-CD3 inh
# An asterisk follows results filed as active; x = not tested or not shown. Cut-off read from the data, not from the text of the source, unless noted: active = inhibition above about 19%; inactive = the rest.
SMILES,SIAE inh,mABHD4 FP,HTRA1 inh,PRMT1 FP inh,TCR-CD3 inh,BSA TAMRA ctr,TCR-CD3 conf
COc1ccccc1CNC(=O)N1CCC(c2nc3ccc(Cl)cc3[nH]2)CC1,1,-4,x,-2,x,x,x
CC(C)(C)OC(=O)/C=C/[C@H](CCCCl)Sc1ccc(C(C)(C)C)cc1,2,-9,x,-1,x,x,x
CCN(CC(=O)Nc1c(F)cccc1F)C(=O)/C=C/c1ccc2ccccc2n1,1,-4,2,5,30*,5,34*
C=CCc1cccc2cc(C(=O)NNC(=O)CC#N)c(=O)oc12,3,-3,4,-1,29*,1,15
C/C=C(/C)C(=O)Nc1cccc(C2=NOC3(C2)C[C@@H](C(N)=O)N(C(=O)c2ccc(OC)cc2)C3)c1 (stereo partly specified),15,1,-5,1,38*,3,4
c1ccc(Cn2c(SCC3CCC3)nnc2-c2cccnc2)cc1,1,3,x,1,x,x,x
COC(=O)C1=C(C)N(Cc2cccc(C(F)(F)F)c2)C(=NCc2ccc(OC)cc2)NC1c1cccc(Cl)c1 (stereo unspecified),3,27,x,1,-6,x,x
Cc1cccc(-c2nnc(SCc3cccc4ccccc34)n2-c2ccc(Cl)cc2)c1,3,0,x,5,x,x,x
CCOC(=O)Cn1cc(CN2CCS(=O)(=O)N(Cc3ccc(F)cc3)C(C(=O)OC)C2)nn1 (stereo unspecified),1,3,x,-2,x,x,x
CCC(CC)C(C(=O)NCc1ccccc1)N1CCN(c2cccc(C)c2C)CC1 (stereo unspecified),3,-5,x,-4,31*,-1,-1
COc1cccc2[nH]c(C(=O)NC(C)c3ccccc3)cc12 (stereo unspecified),7,-7,-6,-2,2,x,x
CC(=O)N1[C@@H](CO)[C@@H](c2ccc(-c3cccc(F)c3)cc2)[C@@H]1CNCC1CCC1,-9,3,x,2,x,x,x
Cc1cccc(N2C(=O)c3cccc4cccc(c34)C2=O)c1,-8,-6,-7,4,-2,x,x
O=C(CSc1nnc(-c2ccccn2)n1-c1ccc(Cl)cc1)Nc1ccc2c(c1)OCCO2,0,-2,x,0,x,x,x
C/C(=N\NC(=O)c1cc(C2CC2)nc2ccccc12)c1ccc(O)cc1O,8,8,15,-2,22*,-12,24*
C[C@H](CO)N1C[C@H](C)[C@@H](CN(C)S(=O)(=O)c2ccccc2)Oc2ccc(NC(=O)Nc3ccc(C(F)(F)F)cc3)cc2C1=O,-177,-87,-118,-3,28*,6,9
O=C(N/N=C/c1cccc([N+](=O)[O-])c1O)c1cccs1,7,23,9,1,29*,-10,31*
Cc1cccc(/C=N\NC(=O)c2ccc(Cl)cc2)c1O,-16,9,23,0,34*,-10,22*
COCCNC(=O)CSCc1nc(-c2ccc(SC)cc2)oc1C,-1,-5,4,9,33*,8,3
N#CCC(=O)Nc1ccc(C(=O)NCCC(c2ccccc2)c2ccccc2)cc1,-33,3,-54,-4,21*,3,4
O=c1ccc2cc3c([nH]c4ccc(Br)cc43)oc-2c1O,64*,60*,62*,91*,38*,-36,14
CC(C)(C)c1ccc(-c2c(C(=O)O)c(C(=O)O)c3n2CSC3)cc1,3,13,-13,15,5,x,x
COc1ccccc1NC(=O)NNC(=O)c1ccc2ccccc2c1O,7,11,12,-1,36*,-12,25*
CCOC(=O)C1=C(CC)Nc2ccccc2N=C1NC(=O)Nc1ccc(Cl)c(Cl)c1,-101,-100,-93,-3,79*,20,54*
COC(=O)[C@@]1(Sc2ccc(C)cc2)CC(=O)N(c2ccc(Cl)cc2)[C@@H]1c1ccccc1,-6,1,x,0,4,x,x
SMILES,SIAE inh,mABHD4 FP,HTRA1 inh,PRMT1 FP inh,TCR-CD3 inh,BSA TAMRA ctr,TCR-CD3 conf
COc1cc(C2NC(=O)CCC2[N+](=O)[O-])cc(OC)c1OC (stereo unspecified),-3,-8,-1,2,23*,-2,-3
O=C(O)C1Nc2c(C(=O)N3CCOCC3)cccc2C2C=CCC12 (stereo unspecified),x,x,6,x,x,x,x
Cc1ccccc1OCc1nc(-c2ccc(NC(=O)c3cccs3)cc2)no1,-6,-18,-34,-4,28*,-8,-7
Cc1ccc(-c2nc3ncccn3c2N)cc1,4,6,x,4,-5,x,x
CN(c1ccccc1)S(=O)(=O)c1ccc(Cl)c(C(=O)Nc2ccc(-c3nc4ccccc4[nH]3)cc2)c1,-139,-106,-79,2,60*,27*,54*
CCn1c(=O)c(C(=O)Nc2ncccc2O)c(O)c2ccccc21,0,-1,2,1,34*,-2,15
CCOc1ccc2[nH]c(=O)c(C(c3nnnn3Cc3ccco3)N3CCN(C)CC3)cc2c1 (stereo unspecified),2,12,0,11,2,x,x
CCN1CCCCC(NC(=O)c2ccc(F)cc2)C1=O (stereo unspecified),-1,2,x,6,x,x,x
Cc1cccc2cc3c(N)c(C(=O)Nc4ccc(N5CCOCC5)cc4)sc3nc12,5,8,11,0,2,x,x
COc1ccccc1OCC(=O)N/N=C/c1c(O)ccc2ccccc12,5,21,4,6,20*,-9,18
CCCCNC(=O)O[C@H]1CC[C@@]23CCCN2C(=O)CCC[C@H]3[C@H]1C,5,4,x,-2,x,x,x
Cc1c(NC(=S)N/N=C/c2ccc([N+](=O)[O-])cc2O)c(=O)n(-c2ccccc2)n1C,8,7,11,4,24*,8,11
